Experimental data from ChEMBL document CHEMBL5724801, “EUbOPEN Chemogenomics Library - Multiplex” (2024).
Values joined by “and” are separate entries in the source; they are usually repeats but may differ in a detail not shown here. Identical values can stand only once.

system: U2OS; assay: Multiplex assay against U2OS; assay type: toxicity, cell-based; conditions: human, 12 h, 1 µM, compound concentration 1 uM
Method in brief: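 Imaging took place on a CQ1 microscope at 37°C and 5% CO2 once compound had been added to live cells stained at seeding with Hoechst33342, BioTracker Green Microtubule Cytoskeleton Dye, MitoTracker Red and Annexin V Alexa Fluor 680. CellPathfinder machine-learning gating classed cells as Hoechst high-intensity objects or normal cells, classed normal cells as having healthy, pyknosed or fragmented nuclei, and classed pyknosed cells as mitotic or apoptotic. Tubulin, mitochondrial-mass and membrane-permeability phenotypes are per cents of the healthy-nucleus cells.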

Row | SMILES | Population Apoptotic (%) | Population Fragmented Nuclei (%) | Population Healthy Nuclei (%) | Population Hoechst High Intensity Objects (%) | Population Membrane Permeable-Phenotype (%) | Population Mitochondria Different-Phenotype (%) | Population Normal (%) | Population Pyknosed Nuclei (%) | Population Tubulin-Different-Phenotype (%) | Total Cell Count
1 | N#Cc1cc(F)cc(-c2nc(-c3ccc(F)cn3)no2)c1 | 55% and 100% | 24% and 17% | 65% and 79% | 1% and 0% | 5% and 6% | 0% and 5% | 98% and 99% | 10% and 4% | 3% and 2% | 178 and 101
2 | CN1CCN2c3ncccc3Cc3ccccc3C2C1 (configuration not stated) [MIRTAZAPINE] | 82% and 100% | 21% | 67% and 72% | 1% | 3% and 5% | 1% and 6% | 99% and 98% | 11% and 6% | 2% and 3% | –
3 | COc1ccc2c(c1)C(C(=O)N(Cc1ccc(N(C)C)cc1)c1ccc(C(C)C)cc1)CCC2.Cl (configuration not stated) | 70% | 36% and 17% | 54% and 73% | 4% and 3% | 8% and 9% | 5% and 3% | 95% and 96% | 9% and 8% | 4% and 2% | 264 and 122
4 | CC(F)(F)CN1CCOc2c(nn(-c3ccccc3Cl)c2-c2ccc(Cl)cc2)C1=O | 81% and 100% | – | 53% and 71% | 2% and 0% | 3% | – | 97% and 99% | – | 8% and 4% | 219 and 121

same assay, conditions: human, 12 h, 1 µM, compound concentration 1 uM

Row | SMILES | Population Mitotic Cells (%)
5 | CN1CCN2c3ncccc3Cc3ccccc3C2C1 (configuration not stated) [MIRTAZAPINE] | 17% and 0%
6 | COc1ccc2c(c1)C(C(=O)N(Cc1ccc(N(C)C)cc1)c1ccc(C(C)C)cc1)CCC2.Cl (configuration not stated) | 29% and 30%
7 | CC(F)(F)CN1CCOc2c(nn(-c3ccccc3Cl)c2-c2ccc(Cl)cc2)C1=O | 18% and 0%

same assay, conditions: human, 12 h, 10 µM, compound concentration 10 uM

Row | SMILES | Population Apoptotic (%) | Population Fragmented Nuclei (%) | Population Healthy Nuclei (%) | Population Hoechst High Intensity Objects (%) | Population Membrane Permeable-Phenotype (%) | Population Mitochondria Different-Phenotype (%) | Population Mitotic Cells (%) | Population Normal (%) | Population Pyknosed Nuclei (%) | Population Tubulin-Different-Phenotype (%)
8 | N#Cc1cc(F)cc(-c2nc(-c3ccc(F)cn3)no2)c1 | 76% and 88% | 33% and 12% | 59% and 81% | 1% | 8% and 7% | 2% and 4% | 23% and 11% | 98% | 6% | 2% and 1%
9 | CN1CCN2c3ncccc3Cc3ccccc3C2C1 (configuration not stated) [MIRTAZAPINE] | 73% and 66% | 19% and 13% | 71% and 82% | 3% | 6% and 3% | 5% and 4% | 26% and 33% | 96% | 8% and 3% | 6% and 0%
10 | COc1ccc2c(c1)C(C(=O)N(Cc1ccc(N(C)C)cc1)c1ccc(C(C)C)cc1)CCC2.Cl (configuration not stated) | 38% and 60% | 27% and 16% | 50% and 60% | 4% | 73% and 43% | 55% and 73% | 61% and 40% | 95% | 22% and 23% | 80% and 58%
11 | CC(F)(F)CN1CCOc2c(nn(-c3ccccc3Cl)c2-c2ccc(Cl)cc2)C1=O | 83% and 60% | – | 62% and 71% | 1% | 10% | – | 16% and 40% | 98% | – | 14% and 5%

same assay, conditions: human, 12 h, 10 µM, compound concentration 10 uM

Row | SMILES | Total Cell Count
12 | N#Cc1cc(F)cc(-c2nc(-c3ccc(F)cn3)no2)c1 | 196 and 151
13 | COc1ccc2c(c1)C(C(=O)N(Cc1ccc(N(C)C)cc1)c1ccc(C(C)C)cc1)CCC2.Cl (configuration not stated) | 224 and 113
14 | CC(F)(F)CN1CCOc2c(nn(-c3ccccc3Cl)c2-c2ccc(Cl)cc2)C1=O | 216 and 130

same assay, conditions: human, 24 h, 1 µM, compound concentration 1 uM

Row | SMILES | Population Apoptotic (%) | Population Fragmented Nuclei (%) | Population Healthy Nuclei (%) | Population Hoechst High Intensity Objects (%) | Population Membrane Permeable-Phenotype (%) | Population Mitochondria Different-Phenotype (%) | Population Mitotic Cells (%) | Population Normal (%) | Population Pyknosed Nuclei (%) | Population Tubulin-Different-Phenotype (%)
15 | N#Cc1cc(F)cc(-c2nc(-c3ccc(F)cn3)no2)c1 | 90% | 22% and 8% | 66% and 84% | 4% and 0% | 8% and 2% | 0% and 3% | 9% and 10% | 95% and 99% | 11% and 8% | 4% and 2%
16 | CN1CCN2c3ncccc3Cc3ccccc3C2C1 (configuration not stated) [MIRTAZAPINE] | 85% and 100% | 15% and 26% | 76% and 63% | 2% and 3% | 5% and 3% | 3% | 14% and 0% | 97% and 96% | 8% and 10% | 2% and 4%
17 | COc1ccc2c(c1)C(C(=O)N(Cc1ccc(N(C)C)cc1)c1ccc(C(C)C)cc1)CCC2.Cl (configuration not stated) | 75% and 100% | 27% and 18% | 61% and 73% | 4% and 2% | 5% | 4% and 1% | 24% and 0% | 95% and 97% | 11% and 7% | 4% and 2%
18 | CC(F)(F)CN1CCOc2c(nn(-c3ccccc3Cl)c2-c2ccc(Cl)cc2)C1=O | 95% and 90% | – | 55% and 71% | 4% and 1% | 9% | – | 4% and 10% | 95% and 98% | – | 6% and 13%

same assay, conditions: human, 24 h, 1 µM, compound concentration 1 uM

Row | SMILES | Total Cell Count
19 | N#Cc1cc(F)cc(-c2nc(-c3ccc(F)cn3)no2)c1 | 197 and 126
20 | COc1ccc2c(c1)C(C(=O)N(Cc1ccc(N(C)C)cc1)c1ccc(C(C)C)cc1)CCC2.Cl (configuration not stated) | 273 and 146
21 | CC(F)(F)CN1CCOc2c(nn(-c3ccccc3Cl)c2-c2ccc(Cl)cc2)C1=O | 246 and 155

same assay, conditions: human, 24 h, 10 µM, compound concentration 10 uM

Row | SMILES | Population Apoptotic (%) | Population Healthy Nuclei (%) | Population Hoechst High Intensity Objects (%) | Population Membrane Permeable-Phenotype (%) | Population Mitochondria Different-Phenotype (%) | Population Mitotic Cells (%) | Population Normal (%) | Population Pyknosed Nuclei (%) | Population Tubulin-Different-Phenotype (%) | Total Cell Count
22 | N#Cc1cc(F)cc(-c2nc(-c3ccc(F)cn3)no2)c1 | 93% and 88% | 60% and 85% | 1% and 0% | 7% and 5% | 0% and 1% | 6% and 11% | 98% and 99% | 7% and 4% | 2% and 1% | 230 and 216
23 | CN1CCN2c3ncccc3Cc3ccccc3C2C1 (configuration not stated) [MIRTAZAPINE] | 89% and 83% | 71% and 85% | 2% and 0% | 4% and 5% | 2% | 10% and 16% | 97% and 99% | 9% and 5% | 0% and 5% | 314 and 108
24 | COc1ccc2c(c1)C(C(=O)N(Cc1ccc(N(C)C)cc1)c1ccc(C(C)C)cc1)CCC2.Cl (configuration not stated) | 71% and 86% | 50% and 57% | 2% and 9% | 54% and 45% | 42% and 53% | 28% and 13% | 97% and 90% | 24% and 22% | 49% and 48% | 224 and 115
25 | CC(F)(F)CN1CCOc2c(nn(-c3ccccc3Cl)c2-c2ccc(Cl)cc2)C1=O | 70% and 80% | 63% and 77% | 1% | – | – | 29% and 20% | 98% | – | 7% and 5% | 248 and 154

same assay, conditions: human, 24 h, 10 µM, compound concentration 10 uM

Row | SMILES | Population Fragmented Nuclei (%)
26 | CN1CCN2c3ncccc3Cc3ccccc3C2C1 (configuration not stated) [MIRTAZAPINE] | 18% and 9%
27 | COc1ccc2c(c1)C(C(=O)N(Cc1ccc(N(C)C)cc1)c1ccc(C(C)C)cc1)CCC2.Cl (configuration not stated) | 25% and 20%

same assay, conditions: human, 48 h, 1 µM, compound concentration 1 uM

Row | SMILES | Population Apoptotic (%) | Population Fragmented Nuclei (%) | Population Healthy Nuclei (%) | Population Hoechst High Intensity Objects (%) | Population Membrane Permeable-Phenotype (%) | Population Mitochondria Different-Phenotype (%) | Population Mitotic Cells (%) | Population Normal (%) | Population Pyknosed Nuclei (%) | Population Tubulin-Different-Phenotype (%)
28 | N#Cc1cc(F)cc(-c2nc(-c3ccc(F)cn3)no2)c1 | 96% and 100% | 18% and 15% | 71% and 79% | 1% | 4% | 0% and 3% | 3% and 0% | 98% | 9% and 5% | 2% and 1%
29 | CN1CCN2c3ncccc3Cc3ccccc3C2C1 (configuration not stated) [MIRTAZAPINE] | 83% and 92% | 12% and 20% | 76% and 68% | 2% and 4% | 4% and 8% | 2% and 4% | 16% and 7% | 97% and 95% | 10% and 11% | 3% and 1%
30 | COc1ccc2c(c1)C(C(=O)N(Cc1ccc(N(C)C)cc1)c1ccc(C(C)C)cc1)CCC2.Cl (configuration not stated) | 80% and 93% | 21% and 17% | 65% and 73% | 2% and 3% | 10% and 6% | 5% and 4% | – | 97% and 96% | 13% and 8% | 3% and 2%
31 | CC(F)(F)CN1CCOc2c(nn(-c3ccccc3Cl)c2-c2ccc(Cl)cc2)C1=O | 94% and 89% | – | 66% and 69% | 4% and 1% | 6% and 7% | – | 5% and 10% | 95% and 98% | – | 3% and 6%

same assay, conditions: human, 48 h, 1 µM, compound concentration 1 uM

Row | SMILES | Total Cell Count
32 | N#Cc1cc(F)cc(-c2nc(-c3ccc(F)cn3)no2)c1 | 290 and 199
33 | COc1ccc2c(c1)C(C(=O)N(Cc1ccc(N(C)C)cc1)c1ccc(C(C)C)cc1)CCC2.Cl (configuration not stated) | 369 and 203
34 | CC(F)(F)CN1CCOc2c(nn(-c3ccccc3Cl)c2-c2ccc(Cl)cc2)C1=O | 333 and 203

same assay, conditions: human, 48 h, 10 µM, compound concentration 10 uM

Row | SMILES | Population Apoptotic (%) | Population Fragmented Nuclei (%) | Population Healthy Nuclei (%) | Population Hoechst High Intensity Objects (%) | Population Membrane Permeable-Phenotype (%) | Population Mitochondria Different-Phenotype (%) | Population Mitotic Cells (%) | Population Normal (%) | Population Pyknosed Nuclei (%) | Population Tubulin-Different-Phenotype (%)
35 | N#Cc1cc(F)cc(-c2nc(-c3ccc(F)cn3)no2)c1 | 85% and 94% | 30% and 10% | 62% and 84% | 1% | 6% and 4% | 2% | 14% and 5% | 98% | 7% and 5% | 3% and 2%
36 | CN1CCN2c3ncccc3Cc3ccccc3C2C1 (configuration not stated) [MIRTAZAPINE] | 95% and 100% | 15% and 12% | 75% and 78% | 2% | 7% and 3% | 4% and 3% | 5% and 0% | 97% | 9% | 5% and 3%
37 | COc1ccc2c(c1)C(C(=O)N(Cc1ccc(N(C)C)cc1)c1ccc(C(C)C)cc1)CCC2.Cl (configuration not stated) | 73% and 92% | 21% and 26% | 47% and 49% | 3% and 8% | 43% | 26% and 36% | – | 96% and 91% | 30% and 24% | 31% and 42%
38 | CC(F)(F)CN1CCOc2c(nn(-c3ccccc3Cl)c2-c2ccc(Cl)cc2)C1=O | 96% and 88% | – | 68% and 72% | 1% and 4% | 8% | – | 3% and 11% | 98% and 95% | – | 6% and 4%

same assay, conditions: human, 48 h, 10 µM, compound concentration 10 uM

Row | SMILES | Total Cell Count
39 | N#Cc1cc(F)cc(-c2nc(-c3ccc(F)cn3)no2)c1 | 282 and 344
40 | CN1CCN2c3ncccc3Cc3ccccc3C2C1 (configuration not stated) [MIRTAZAPINE] | 435 and 170
41 | COc1ccc2c(c1)C(C(=O)N(Cc1ccc(N(C)C)cc1)c1ccc(C(C)C)cc1)CCC2.Cl (configuration not stated) | 265 and 126
42 | CC(F)(F)CN1CCOc2c(nn(-c3ccccc3Cl)c2-c2ccc(Cl)cc2)C1=O | 322 and 204
